Screening results from PubChem.
This is a sample that favours compounds with a hit; in the whole collection about 2.3% have one here.
TRPC4 inh: blocks the mouse TRPC4 cation channel | B-score at 10 µM | AID 2247 | HEK293 TRPC4beta/mu-opioid, DAMGO-evoked Fluo4 calcium flux; active compounds read low | actives 0.39% (n = 300,000);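 active = B-score over 3 SD under the library average, no early fluorescence shift, positive overall ratio signal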
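Assay system: HEK293 cells with stable TRPC4beta plus mu-opioid receptor expression; Probe or stimulus: DAMGO in two steps, submaximal then maximal; Dosing: single-point compound dosing; Measured by: Fluo4 calcium-dye fluorescence, kinetic read; Read-out basis: B score from integrated Fluo4 fluorescence ratio.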
TRPC4 act: TRPC4 (mouse) channel activation | Q9QUQ5 | HEK293 TRPC4beta/mu-opioid, Fluo4 calcium fluorescence; active compounds read high | B-score at 10 µM | actives 0.49% (n = 310,000) | AID 2237;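 active = B-score above 5 SD of library B-scores, and initial fluorescence ratio not above library mean plus 5 SD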;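 note: positive B-score marks a calcium rise read as TRPC4 activation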
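Assay system: HEK293 stable line with TRPC4beta plus mu-opioid receptor. Times: dye 45 min RT, read 110 s. Measured by: kinetic Fluo4 calcium fluorescence. Measure: B score of integrated ratio. Controls: assay buffer as low control, maximal DAMGO as high control.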
TRPC6 activator: activators of mouse TRPC6 channel; HEK293-TRPC6 membrane potential dye fluorescence; active compounds read high; B-score at 10 µM; Q61143; AID 2550; actives 0.13% (n = 310,000);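 active = B-score of the integrated fluorescence ratio above library mean plus 3 SD, and starting fluorescence ratio within library mean plus 5 SD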;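 note: higher score means more depolarization so channel activation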
Target sequence (Q61143 whole entry, looked up): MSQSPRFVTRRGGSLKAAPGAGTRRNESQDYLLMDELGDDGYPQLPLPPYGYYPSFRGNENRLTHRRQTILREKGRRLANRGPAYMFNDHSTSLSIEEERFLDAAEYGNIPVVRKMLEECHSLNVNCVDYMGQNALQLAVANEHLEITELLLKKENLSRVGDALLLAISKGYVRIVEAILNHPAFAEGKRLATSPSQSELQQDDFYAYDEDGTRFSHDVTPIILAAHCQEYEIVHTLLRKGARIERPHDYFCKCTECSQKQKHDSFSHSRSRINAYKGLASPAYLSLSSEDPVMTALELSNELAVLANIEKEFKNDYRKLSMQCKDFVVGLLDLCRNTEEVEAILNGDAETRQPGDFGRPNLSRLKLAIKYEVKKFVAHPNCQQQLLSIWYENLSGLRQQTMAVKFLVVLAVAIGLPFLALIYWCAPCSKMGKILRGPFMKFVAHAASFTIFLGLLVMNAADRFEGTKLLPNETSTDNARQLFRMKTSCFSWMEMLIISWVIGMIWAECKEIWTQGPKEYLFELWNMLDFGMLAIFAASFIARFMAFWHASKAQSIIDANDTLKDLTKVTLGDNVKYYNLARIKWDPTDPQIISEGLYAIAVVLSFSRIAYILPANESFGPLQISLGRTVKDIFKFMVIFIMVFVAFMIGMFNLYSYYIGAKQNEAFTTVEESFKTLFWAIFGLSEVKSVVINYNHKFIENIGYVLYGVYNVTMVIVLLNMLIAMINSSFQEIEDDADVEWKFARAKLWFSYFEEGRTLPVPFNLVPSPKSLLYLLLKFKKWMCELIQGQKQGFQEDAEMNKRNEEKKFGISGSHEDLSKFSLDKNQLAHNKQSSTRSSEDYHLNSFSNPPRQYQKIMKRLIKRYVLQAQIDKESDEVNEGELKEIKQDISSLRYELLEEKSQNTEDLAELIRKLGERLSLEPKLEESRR
TRPC4 potent: allosterically enhances the mouse TRPC4 cation channel; Q9QUQ5; HEK293 TRPC4beta/mu-opioid, DAMGO EC20, Fluo-4 Ca2+ flux; active compounds read high; B-score at 10 µM; actives 0.42% (n = 310,000); AID 2227;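 active = B-score of calcium response area above 5 SD of library B-scores, with initial fluorescence ratio within 5 SD of library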
TRPC6 inhibitor: blocks the mouse TRPC6 cation channel | Q61143 | AID 2553 | HEK293-TRPC6, membrane potential dye, ACh-evoked depolarization; active compounds read low | actives 1.1% (n = 310,000) | B-score at 10 µM;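 active = B-score under library mean minus 3 SD, initial fluorescence not abnormally high, positive integrated signal ratio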;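 note: B-score derived from integrated fluorescence ratio over the kinetic read; more negative B-score means stronger inhibition of depolarization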
TRPC4 spec 2: second selectivity test of TRPC6 inhibitors: effect on mouse TRPC4 | shares compounds with TRPC6 inhibitor | HEK293 TRPC4/MOR, membrane potential dye fluorescence; channel activated by saturating DAMGO dose | inhibition, % at 10 µM | actives 42% (n = 920) | AID 2776;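 active = compounds whose fluorescence signal differed from control wells by over 3 SD, either direction, in both duplicate plates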
TRPC4 spec: tests whether TRPC6 inhibitors also affect mouse TRPC4; shares compounds with TRPC6 inhibitor; HEK293 TRPC4/mu-opioid, membrane potential fluorescence; activity change, negative = inhibition, % at 10 µM; actives 61% (n = 920); AID 2777;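 active = rise or fall in signal beyond 3 SD of buffer-only wells in both replicate plates, either sign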;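 note: integrated kinetic ratio of fluorescence range over baseline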
HEK293 MPD ctr 2-1: parental HEK293 nonspecific activity of TRPC6 inhibitors, second screen. actives 31% (n = 920). shares compounds with TRPC6 inhibitor. parental HEK293 membrane potential dye fluorescence; maximal acetylcholine challenge after compound addition. signal change vs control, % at 10 µM. AID 2779;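 active = membrane potential signal moving either way by over 3 SD of the maximum-effect control, in both duplicate plates, meaning non-specific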
HEK293 MPD ctr-1: parental HEK293 nonspecific activity of TRPC6 inhibitors | membrane potential signal change, % at 10 µM | parental HEK293 membrane potential dye fluorescence | actives 60% (n = 920) | shares compounds with TRPC6 inhibitor;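 active = membrane potential signal shifting up or down by more than 3 SD of buffer-only wells, on both duplicate plates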
HEK293 MPD ctr-2: counter-screen for TRPC6 modulators: effect in parental HEK293 cells | shares compounds with TRPC6 inhibitor | membrane potential dye fluorescence | membrane potential signal change, % at 10 µM | actives 51% (n = 2,400) | AID 488924;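 active = membrane potential signal moves up or down beyond 5 SD from buffer-only wells, on both duplicate plates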
HEK293 MPD ctr 2-2: parental HEK293 nonspecific activity of TRPC6 modulators, second screen. shares compounds with TRPC6 inhibitor. membrane potential dye fluorescence; after compound, maximal acetylcholine stimulation. inhibition, % at 10 µM. actives 14% (n = 2,400). AID 488926;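 active = membrane potential signal drops by more than 5 SD from the mean control signal, in both duplicate plates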
TRPC4/MOR mod: selectivity of TRPC6 modulators against mouse TRPC4; actives 69% (n = 2,400); percent change from control (negative = decrease, positive = increase), % at 10 µM; AID 488927; shares compounds with TRPC6 inhibitor; HEK293 TRPC4/mu-opioid, membrane potential fluorescence;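 active = membrane potential signal moved up or down beyond 5 SD of buffer control wells, in both duplicate plates, actives on both sides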
TRPC4/MOR inh 2: mouse TRPC4 off-target activity of TRPC6 modulators, second screen | inhibition, % at 10 µM | shares compounds with TRPC6 inhibitor | HEK293 TRPC4/mu-opioid, membrane potential dye fluorescence; stimulated with maximal-effect DAMGO | actives 55% (n = 2,400);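 active = drop in membrane potential signal beyond 5 SD of the control wells in both duplicate plates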;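 note: TRPC4 counter screen for TRPC6 hits run under conditions tuned for TRPC6 not TRPC4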
TRPC6 inh conf: confirmation of mouse TRPC6 inhibitors. AID 488960. actives 43% (n = 3,300). HEK293-TRPC6, membrane potential dye, ACh-evoked depolarization. shares compounds with TRPC6 inhibitor. inhibition, % at 10 µM;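 active = fluorescence ratio falls more than 5 SD below the full-stimulation control mean, in both duplicate runs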;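 note: integrated fluorescence ratio of peak minus minimum over baseline after agonist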
TRPC6 act conf: mouse TRPC6 activator confirmation; actives 11% (n = 2,800); shares compounds with TRPC6 inhibitor; HEK293-TRPC6 membrane potential dye fluorescence, FDSS; AID 488961; activation, % at 10 µM;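 active = ratio signal rise beyond 5 SD above unstimulated control wells' mean, seen in both duplicate runs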
Each line names hits and unclear results; the compound was inactive in the other large screens (follow-up assays come after a bar, where shown).

CC1CN(C(NC(=O)C(C)(C)C)C(Cl)(Cl)Cl)CC(C)O1 (stereo unspecified)	none
Cc1cccc(NC(=S)NC2CC3CCC(C2)N3Cc2ccco2)c1C (stereo unspecified)	none
CCOC(=O)c1cnc2c(Cl)c(Cl)ccc2c1NCCN1CCOCC1	none
O=C(c1ccc2c(=O)n3c(nc2c1)CCCCC3)N1CCN(c2ccccc2)CC1	none
CCC(=O)c1ccc(OCC(=O)Nc2cc(S(=O)(=O)N3CCCCC3)ccc2N2CCN(CC)CC2)cc1	none
Oc1sc(C=Nc2ccccc2)c2ccccc12	TRPC6 activator 13 | HEK293 MPD ctr-2 322% | HEK293 MPD ctr 2-2 inactive | TRPC4/MOR mod 139% | TRPC4/MOR inh 2 46% | TRPC6 inh conf inactive | TRPC6 act conf inactive
CCN(CC)CCN(C(=O)c1ccc([N+](=O)[O-])cc1)c1nc2c(OC)cccc2s1	TRPC6 inhibitor -6.3 | HEK293 MPD ctr-2 inactive | HEK293 MPD ctr 2-2 inactive | TRPC4/MOR mod -12% | TRPC4/MOR inh 2 36% | TRPC6 inh conf inactive | TRPC6 act conf inactive
CN1CCCc2cc(C=O)ccc21	TRPC6 inhibitor -7.91 | TRPC4 spec 2 inactive | TRPC4 spec -8.7% | HEK293 MPD ctr 2-1 inactive | HEK293 MPD ctr-1 inactive | TRPC6 inh conf inactive | TRPC6 act conf inactive
CN1CCc2c(sc(NC(=O)C3CCN(S(=O)(=O)c4cccs4)CC3)c2C(N)=O)C1	none
CC(C)NC(=S)N1CCN(S(=O)(=O)c2cccc(C(F)(F)F)c2)CC1	none
Cc1cc(N2CCCC2)nc2ccccc12	TRPC6 inhibitor -8.2 | TRPC4 spec 2 49.5% | TRPC4 spec -30.1% | HEK293 MPD ctr 2-1 -6.5% | HEK293 MPD ctr-1 -410.5% | TRPC6 inh conf 53.2% | TRPC6 act conf inactive
CC(C)c1cc(C(C)C)c(S(=O)(=O)N2CCNCC2)c(C(C)C)c1	TRPC6 inhibitor -5.77 | HEK293 MPD ctr-2 inactive | HEK293 MPD ctr 2-2 inactive | TRPC4/MOR mod inactive | TRPC4/MOR inh 2 64.5% | TRPC6 inh conf 41.5% | TRPC6 act conf inactive
